One may read the IC50 as the concentration needed to halve the response being measured. For orientation: inhibition means the change of the read-out against control, counted positive when it falls.

The record followed here is ChEMBL document CHEMBL1141808, “Polymethoxylated flavones derived from citrus suppress tumor necrosis factor-alpha expression by human monocytes” (J Nat Prod, 1999).

SMILES strings stand for the structures. Active and inactive are the calls of the source. The rule behind the calls is not given here.

The test system of series [1] is Monocyte. Description: Inhibition of TNFalpha expression in LPS-stimulated human monocytes treated 30 mins before LPS challenge measured after 14 hrs by ELISA. It counts as functional, cell-based. Summed up:
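Human PBMC at 4 × 10^6/mL in DMEM with 30% FCS, glutamine and pen/strep were allowed to adhere for 2 h at 37 °C and 5% CO2. Nonadherent lymphocytes were washed off. Adherent monocytes were preincubated 30 min with graded compound concentrations, then stimulated with LPS. After 14 h, supernatants were assayed by ELISA. Values are percent of compound-free cultures, as means ± SE from three donors.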

Series [2] in a line: Cytotoxicity against human monocytes assessed as depletion of cellular LDH activity. The format is cell-based. Also on record: concentration or dose not given beside the values. As to conditions: monocyte. Put shortly:
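Viability was taken from the LPS-stimulated adherent monocyte cultures after 14 h, lysed in 1% NP40 in PBS. LDH in the lysate was measured in 50 mM sodium pyrophosphate pH 8.9 with 50 mM lactic acid and 4 mg/mL NAD. The rate of NADH formation was read at 340 nm at room temperature. More than 20% depletion was counted as cytotoxic.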

The target of series [3] is T1, Phosphodiesterase 4 (Homo sapiens) (UniProt P27815+Q08499+Q07343+Q08493). Description: Inhibition of PDE4 in human monocytes assessed as elevation of cytosolic cAMP level at 100 uM treated for 30 mins assessed per 10^7 cells by EIA. It counts as cell-based. Summed up: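 Elutriated human monocytes at 5 × 10^6/mL in complete medium (30% FCS) were precultured 2 h at 37 °C and 5% CO2. They were then exposed for 30 min to 100 µM flavone or 200 µM IBMX. Cells were lysed in cold 10 mM HEPES pH 7.6 with 1% NP40. cAMP was isolated on SAX columns, eluted with methanol/0.01 M HCl, dried, and quantified by EIA as pmol/10^7 cells.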

The target in series [4] is T1, Phosphodiesterase 4 (Homo sapiens). Description: Inhibition of PDE4 in human U937 cells assessed as inhibition of cAMP hydrolysis at 11 uM by SPA. It counts as cell-based. As to conditions: U-937. Summed up:
(§1)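 PDE, mostly type IV by isoform-inhibitor sensitivity, was semipurified from U937 cells. cAMP hydrolysis was measured by scintillation proximity assay across graded compound concentrations. Rates were expressed as percent of flavonoid-free control, and the concentration giving 50% inhibition was reported.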

The subject of series [5] is Monocyte. Description: Inhibition of IL6 expression in LPS-stimulated human monocytes at 100 uM treated 30 mins before LPS challenge measured after 14 hrs by ELISA. It counts as functional. Put shortly:
(§2)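 Monocyte cultures were held 14 h in medium alone, with 20 ng/mL LPS alone, or with LPS plus 100 µM compound. IBMX served as reference. TNFα, IL-6, IL-8, IL-10 and MIP-1α were measured in supernatants by ELISA, and IL-1β in cell lysates made with 1% NP40 in PBS. Significance versus LPS alone was set at p < 0.05.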
(In general: ELISA stands for enzyme-linked immunosorbent assay.)

The subject of series [6] is Monocyte. Description: Inhibition of TNFalpha expression in LPS-stimulated human monocytes at 100 uM treated 30 mins before LPS challenge measured after 14 hrs by ELISA. The format is functional. Summed up:
as §2

The subject of series [7] is Monocyte. Description: Inhibition of MIP1alpha expression in LPS-stimulated human monocytes at 100 uM treated 30 mins before LPS challenge measured after 14 hrs by ELISA. The format is functional. Put shortly:
as §2

Series [8] has as its system Monocyte. Description: Inhibition of IL1-beta expression in LPS-stimulated human monocytes at 100 uM treated 30 mins before LPS challenge measured after 14 hrs by ELISA. It counts as functional. Summed up: as §2
The test system of series [9] is Monocyte. Description: Inhibition of IL10 expression in LPS-stimulated human monocytes at 100 uM treated 30 mins before LPS challenge measured after 14 hrs by ELISA. The format is functional. Summed up: as §2
Series [10] has as its system Monocyte. Description: Inhibition of IL8 expression in LPS-stimulated human monocytes at 100 uM treated 30 mins before LPS challenge measured after 14 hrs by ELISA. It counts as functional. Put shortly: as §2
Series [11] addresses T1, Phosphodiesterase 4 (Homo sapiens). Description: Inhibition of PDE4 in human U937 cells assessed as inhibition of cAMP hydrolysis at 16 uM by SPA. It counts as cell-based. As to conditions: U-937. Put shortly:
as §1

Regarding `COc1ccc(-c2cc(=O)c3c(OC)c(OC)ccc3o2)cc1OC`, the half-inhibitory concentration (IC50) in the series on Monocyte [1] turned out to be 25 µM. For the molecule `C[C@@H]1O[C@@H](OC[C@H]2O[C@@H](Oc3c(-c4ccc(O)cc4)oc4cc(O[C@@H]5O[C@@H](C)[C@H](O)[C@@H](O)[C@H]5O)cc(O)c4c3=O)[C@H](O)[C@@H](O)[C@@H]2O)[C@H](O)[C@H](O)[C@H]1O`, in series [2], the Activity result is recorded as “Non-toxic”. In the series on Monocyte [1], the result was inactive. The molecule `COc1cc(-c2cc(=O)c3c(OC)c(OC)c(OC)cc3o2)cc(OC)c1OC` yielded an IC50 in the series with Monocyte [1] of 20 µM.

In the series on Monocyte [1], `COc1ccc(-c2oc3c(OC)c(OC)c(OC)c(O)c3c(=O)c2OC)cc1OC` yielded an IC50 of 10 µM. In the series on Monocyte [1], `COc1ccc(-c2cc(=O)c3c(OC)cc(OC)c(OC)c3o2)cc1OC` gave an IC50 of 16 µM.

Consider `COc1ccc(-c2cc(=O)c3c(OC)c(OC)c(OC)cc3o2)cc1`, for which, in the series with Monocyte [1], it took 22 µM to reach half-maximal inhibition (IC50). Turning to `COc1ccc([C@@H]2CC(=O)c3c(O)cc(O)cc3O2)cc1O`, the result with Monocyte [1] was inactive. Take `Oc1cc(O)c2c(c1)OC(c1ccc(O)c(O)c1)C(O)C2` (centres undefined): the result in the series on Monocyte [1] was inactive. For the molecule `COc1c(-c2ccc(O)c(O)c2)oc2cc(O)cc(O)c2c1=O` [3-O-METHYLQUERCETIN], the concentration for half-maximal inhibition (IC50) in the series with Monocyte [1] was found to be 47 µM. Still for that read-out and setting: as for `COc1ccc(-c2cc(=O)c3c(O)c(OC)c(OC)c(OC)c3o2)cc1OC` [5-DEMETHYLNOBILETIN], the figure is 5 µM. For `O=c1cc(-c2ccccc2)oc2cc(O)ccc12` [7-HYDROXYFLAVONE], the Activity entry in [2] was “Non-toxic”. The outcome in the series on Monocyte [1] was inactive. Consider `Oc1cc(O)c2c(c1)O[C@H](c1ccc(O)c(O)c1)[C@H](O)C2` [(-)-EPICATECHIN], for which the Activity result in series [2] is reported as “Non-toxic”. In addition, the outcome in the series on Monocyte [1] was inactive. On to `COc1ccc(-c2cc(=O)c3c(O)cc(O)cc3o2)cc1` [ACACETIN], for which the Activity in series [2] is listed as > 20%. Also, the 50% inhibitory concentration (IC50) in the series on Monocyte [1] amounted to 22 µM. On the same counts, the results for `O=c1cc(-c2ccc(O)cc2)oc2cc(O)cc(O)c12` [APIGENIN] are > 20% and 20 µM. Turning to `O=c1cc(-c2ccccc2)oc2cc(O)c(O)c(O)c12` [BAICALEIN], the Activity entry in series [2] was “Non-toxic”. Also, the result in the series on Monocyte [1] was inactive. As to `Oc1cc(O)c2c(c1)O[C@H](c1ccc(O)c(O)c1)[C@@H](O)C2` [CATECHIN], the Activity result in [2] is on record as “Non-toxic”. As for `O=c1cc(-c2ccccc2)oc2cc(O)cc(O)c12` [CHRYSIN], the Activity result in series [2] is recorded as “Non-toxic”. For the same molecule, in the series on Monocyte [1], the result was inactive. The molecule `COc1cc(-c2cc(=O)c3c(O)cc(O)cc3o2)ccc1O` [CHRYSOERIOL] displayed an IC50 in the series on Monocyte [1] of 22 µM.

On to `COc1ccc(-c2cc(=O)c3c(O)cc(O[C@@H]4O[C@H](CO[C@@H]5O[C@@H](C)[C@H](O)[C@@H](O)[C@H]5O)[C@@H](O)[C@H](O)[C@H]4O)cc3o2)cc1O` [DIOSMIN], for which the Activity result in series [2] is reported as “Non-toxic”. The IC50 in the series with Monocyte [1] is > 200 µM. Consider `O=C1C[C@@H](c2ccc(O)c(O)c2)Oc2cc(O)cc(O)c21` [ERIODICTYOL], for which, in series [2], the Activity entry is reported as “Non-toxic”. Also, in the series on Monocyte [1], the outcome was inactive. The like results for `O=c1c(O)c(-c2ccc(O)c(O)c2)oc2cc(O)ccc12` [FISETIN] were, in that order, “Non-toxic” and “inactive”. The like results for `O=C1CC(c2ccccc2)Oc2ccccc21` (centres undefined) [FLAVANONE] were, in that order, “Non-toxic” and “inactive”. Turning to `O=c1cc(-c2ccccc2)oc2ccccc12` [FLAVONE], in the series on Monocyte [1], half-maximal inhibition (IC50) was put at 166 µM. Moreover, the Activity in series [3] came to 3.6 pmol. Moreover, in series [4], the inhibition was 50%.

Take `O=c1c(O)c(-c2ccccc2)oc2ccccc12` [FLAVONOL]: the Activity entry in series [2] is given as “Non-toxic”. The result with Monocyte [1] was inactive.

Consider `O=c1c(O)c(-c2ccccc2)oc2cc(O)cc(O)c12` [GALANGIN], for which the Activity entry in series [2] is “Non-toxic”. For the same molecule, in the series on Monocyte [1], the outcome was inactive.

Consider `O=c1c(O)c(-c2ccc(O)c(O)c2)oc2c(O)c(O)cc(O)c12` [GOSSYPETIN], for which, in series [2], the Activity result is “Non-toxic”. For the same molecule, in the series on Monocyte [1], the outcome was inactive.

As for `COc1ccc([C@@H]2CC(=O)c3c(O)cc(O[C@@H]4O[C@H](CO[C@@H]5O[C@@H](C)[C@H](O)[C@@H](O)[C@H]5O)[C@@H](O)[C@H](O)[C@H]4O)cc3O2)cc1O` [HESPERIDIN], in series [2], the Activity entry is given as “Non-toxic”. In addition, the IC50 in the series with Monocyte [1] is > 200 µM. For the molecule `CC(C)Cn1c(=O)n(C)c(=O)c2nc[nH]c21` [ISOBUTYLMETHYLXANTHINE], the Activity with Monocyte [5] was found to be 79.7 ng/mL; in the series with Monocyte [6] it was 10.9 ng/mL; with Monocyte [7], 33.2 ng/mL; with Monocyte [8] it was 99.1 ng/mL; in the series on Monocyte [9], 0.651 ng/mL; in the series on Monocyte [10] it was 335 ng/mL. For `O=c1c(O)c(-c2ccc(O)cc2)oc2cc(O)cc(O)c12` [KAEMPFEROL], the Activity in [2] is > 20%. For the same molecule, the half-inhibitory concentration (IC50) in the series on Monocyte [1] is 20 µM. On the same counts, the results for `COc1cc(-c2oc3c(OC)c(O)cc(O)c3c(=O)c2O)ccc1O` [LIMOCITRIN] are > 20% and 67 µM. With `O=c1c(O)c(-c2cc(O)c(O)c(O)c2)oc2cc(O)cc(O)c12` [MYRICETIN], the Activity entry in series [2] was “Non-toxic”; in [3], 3.7 pmol. Besides, the result in the series on Monocyte [1] was inactive. Moreover, the inhibition in series [11] came to 50%. In the case of `C[C@@H]1O[C@@H](O[C@H]2[C@H](Oc3cc(O)c4c(c3)O[C@H](c3ccc(O)cc3)CC4=O)O[C@H](CO)[C@@H](O)[C@@H]2O)[C@H](O)[C@H](O)[C@H]1O` [NARINGIN], the Activity entry in [2] is reported as “Non-toxic”. The 50% inhibitory concentration (IC50) in the series with Monocyte [1] is > 200 µM. As to `C[C@@H]1O[C@@H](OC[C@H]2O[C@@H](Oc3cc(O)c4c(c3)O[C@H](c3ccc(O)cc3)CC4=O)[C@H](O)[C@@H](O)[C@@H]2O)[C@H](O)[C@H](O)[C@H]1O` [NARIRUTIN], in series [2], the Activity result was “Non-toxic”. Moreover, the concentration for half-maximal inhibition (IC50) in the series with Monocyte [1] is > 200 µM. `COc1ccc(-c2cc(=O)c3c(OC)c(OC)c(OC)c(OC)c3o2)cc1OC` [NOBILETIN] came in with an IC50 in the series on Monocyte [1] of 10 µM. Take `O=c1c(O)c(-c2ccc(O)c(O)c2)oc2cc(O)cc(O)c12` [QUERCETIN]: the Activity in series [2] is recorded as > 20%. The molecule further gave an IC50 in the series with Monocyte [1] of 120 µM.

For the molecule `COc1cc(O)c2c(=O)c(O)c(-c3ccc(O)c(O)c3)oc2c1` [RHAMNETIN], the Activity in series [2] is on record as > 20%. In the series on Monocyte [1], this molecule gave an IC50 of 22 µM.

In turn, `COc1ccc(-c2cc(=O)c3c(OC)c(OC)c(OC)cc3o2)cc1OC` [SINENSETIN] yielded a concentration for half-maximal inhibition (IC50) with Monocyte [1] of 8 µM. Consider `COc1ccc(-c2cc(=O)c3c(OC)c(OC)c(OC)c(OC)c3o2)cc1` [TANGERETIN], for which, in the series with Monocyte [1], the IC50 stood at 30 µM.
